In ChEMBL document CHEMBL1687766, “In vitro activity of the new multivalent glycopeptide-cephalosporin antibiotic TD-1792 against vancomycin-nonsusceptible Staphylococcus isolates” (Antimicrob Agents Chemother, 2010):
Values after ≈ are worked out from the molar mass of the structure shown.

What was measured:
Format in all cases: functional
Staphylococcus aureus [1] = test: Antimicrobial activity against vancomycin-intermediate Staphylococcus aureus isolate NJ992 after 24 hrs by microdilution method; settings: isolate NJ992, 24 h
Summary of the method: (§1)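 Broth microdilution per CLSI, inoculum 5 × 10^5 CFU/ml, Mueller-Hinton broth with 12.5 μg/ml magnesium and 25 μg/ml calcium (SMHB). Daptomycin was instead tested in SMHB at physiologic calcium (final 1.1 to 1.3 mM). Incubation 24 h at 35°C; MIC read; run in duplicate. MBC from 5-μl samples of clear wells plated on BHI agar, 24 h at 35°C.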

Staphylococcus aureus [2] = test: Antimicrobial activity against vancomycin-resistant Staphylococcus aureus isolate MI assessed as bacterial count at 8 times MIC after 24 hrs by colony counting method in presence of 50% human serum
Summary of the method: (§2)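 Time-kill in triplicate, starting inoculum 5 × 10^6 CFU/ml from a mid-exponential culture. Medium was 50% heat-treated, filtered human serum plus 50% broth, final 25 SMHB for TD-1792 and 50 SMHB for daptomycin. Drug at multiples of MIC. Samples to 24 h were plated on BHI agar for 24 h at 35°C. Value is the log10 CFU/ml change from baseline at 24 h.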

Staphylococcus aureus [3] = test: Antimicrobial activity against vancomycin-resistant Staphylococcus aureus isolate PA after 24 hrs by microdilution method in presence of 50% human serum
Summary of the method: (§3)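 Broth microdilution per CLSI, inoculum 5 × 10^5 CFU/ml, 24 h at 35°C, in duplicate. Medium was 50% (vol/vol) human serum plus 50% broth, final 25 SMHB for TD-1792 and 50 SMHB for daptomycin. Serum was heated 56°C for 1 h and filtered through 0.8, 0.5 and 0.22 μm. MBC by plating clear wells on BHI agar.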

Staphylococcus aureus [4] = test: Antimicrobial activity against vancomycin-intermediate Staphylococcus aureus isolate NJ992 assessed as bacterial count at 16 times MIC after 24 hrs by colony counting method in presence of 50% human serum; summary of the method: as §2
Staphylococcus aureus [5] = test: Antimicrobial activity against vancomycin-resistant Staphylococcus aureus isolate PA assessed as bacterial count at 8 times MIC after 24 hrs by colony counting method in presence of 50% human serum; summary of the method: as §2
Staphylococcus aureus [6] = test: Antimicrobial activity against vancomycin-resistant Staphylococcus aureus isolate NY after 24 hrs by microdilution method in presence of 50% human serum; summary of the method: as §3
Staphylococcus aureus [7] = test: Antimicrobial activity against vancomycin-resistant Staphylococcus aureus isolate MI assessed as bacterial count at 32 times MIC after 24 hrs by colony counting method in presence of 50% human serum; summary of the method: as §2
Staphylococcus aureus [8] = test: Antimicrobial activity against vancomycin-resistant Staphylococcus aureus isolate MI assessed as bacterial count at 4 times MIC after 24 hrs by colony counting method in presence of 50% human serum; summary of the method: as §2
Staphylococcus aureus [9] = test: Antimicrobial activity against vancomycin-intermediate Staphylococcus aureus isolate NJ992 assessed as bacterial count at 32 times MIC after 24 hrs by colony counting method in presence of 50% human serum
Summary of the method: (§4)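 Triplicate 24-h time-kill in 50% human serum (heated 56°C 1 h, filtered) mixed with supplemented Mueller-Hinton broth, giving final 25 μg/ml Ca broth strength for TD-1792 and 50 for daptomycin. […] Samples from 0 to 24 h were counted on BHI agar (35°C, 24 h). Value is log10 CFU/ml change from baseline.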

Staphylococcus aureus [10] = test: Antimicrobial activity against vancomycin-intermediate Staphylococcus aureus isolate NJ992 assessed as bacterial count at 4 times MIC after 24 hrs by colony counting method in presence of 50% human serum; summary of the method: as §4
Staphylococcus aureus [11] = test: Ratio of MIC for vancomycin-intermediate Staphylococcus aureus in presence of 50% human serum to MIC for vancomycin-intermediate Staphylococcus aureus
Staphylococcus aureus [12] = test: Antimicrobial activity against vancomycin-intermediate Staphylococcus aureus after 24 hrs by microdilution method; settings: for MBC / MIC50 / MIC90: Staphylococcus aureus, 24 h; summary of the method: as §1
Staphylococcus aureus [13] = test: Antimicrobial activity against vancomycin-intermediate Staphylococcus aureus isolate NJ992 assessed as bacterial count at 4 times MIC after 24 hrs by colony counting method
Summary of the method: (§5)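 24-h time-kill run in triplicate in supplemented Mueller-Hinton broth (12.5 μg/ml Mg, 25 μg/ml Ca), adjusted to 1.1–1.3 mM Ca for daptomycin. […] Samples were taken at 0, 1, 4, 8 and 24 h and counted on BHI agar after 24 h at 35°C. Value is log10 CFU/ml change from baseline at 24 h.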

Staphylococcus aureus [14] = test: Antimicrobial activity against vancomycin-resistant Staphylococcus aureus isolate MI assessed as bacterial count at 16 times MIC after 24 hrs by colony counting method in presence of 50% human serum; summary of the method: as §2
[15] = test system: Staphylococcus haemolyticus; test: Antimicrobial activity against vancomycin-intermediate Staphylococcus haemolyticus after 24 hrs by microdilution method; settings: for MBC / MIC50 / MIC90: Staphylococcus haemolyticus, 24 h
Summary of the method: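 CLSI broth microdilution in supplemented Mueller-Hinton broth (12.5 μg/ml Mg, 25 μg/ml Ca), with Ca adjusted to 1.1–1.3 mM for daptomycin. Inoculum was 5 × 10^5 CFU/ml, incubated 24 h at 35°C, done in duplicate. For MBC, clear wells were plated on BHI agar and read after 24 h at 35°C.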

Staphylococcus aureus [16] = test: Antimicrobial activity against vancomycin-resistant Staphylococcus aureus isolate MI after 24 hrs by microdilution method; summary of the method: as §1
[17] = test system: Staphylococcus haemolyticus; test: Ratio of MIC for vancomycin-intermediate Staphylococcus haemolyticus in presence of 50% human serum to MIC for vancomycin-intermediate Staphylococcus haemolyticus
Summary of the method: (§6)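 Ratio of the broth microdilution MIC (5 × 10^5 CFU/ml, 24 h, 35°C, duplicate) measured in 50% heat-treated human serum/supplemented Mueller-Hinton broth to the MIC measured in supplemented broth alone.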

Staphylococcus aureus [18] = test: Antimicrobial activity against vancomycin-resistant Staphylococcus aureus isolate PA after 24 hrs by microdilution method; summary of the method: as §1
Staphylococcus aureus [19] = test: Antimicrobial activity against vancomycin-intermediate Staphylococcus aureus isolate NJ992 assessed as bacterial count at 8 times MIC after 24 hrs by colony counting method in presence of 50% human serum; summary of the method: as §2
Staphylococcus aureus [20] = test: Antimicrobial activity against vancomycin-intermediate Staphylococcus aureus isolate NJ992 assessed as bacterial count at 8 times MIC after 24 hrs by colony counting method; summary of the method: as §5
Staphylococcus aureus [21] = test: Ratio of MIC for vancomycin-intermediate Staphylococcus aureus isolate NJ992 in presence of 50% human serum to MIC for vancomycin-intermediate Staphylococcus aureus isolate NJ992; summary of the method: as §6
Staphylococcus aureus [22] = test: Antimicrobial activity against vancomycin-intermediate Staphylococcus aureus isolate NJ992 assessed as bacterial count at 16 times MIC after 24 hrs by colony counting method; summary of the method: as §5
Staphylococcus aureus [23] = test: Antimicrobial activity against vancomycin-resistant Staphylococcus aureus isolate MI after 24 hrs by microdilution method in presence of 50% human serum; summary of the method: as §3
Staphylococcus aureus [24] = test: Antimicrobial activity against vancomycin-heteroresistant Staphylococcus aureus after 24 hrs by microdilution method in presence of 50% human serum; summary of the method: as §3

SMILES | MBC (Staphylococcus aureus [1]) [µg/mL] | MIC (Staphylococcus aureus [1]) [µg/mL] | log10CFU/ml (Staphylococcus aureus [2]) | MBC (Staphylococcus aureus [3]) [µg/mL] | MIC (Staphylococcus aureus [3]) [µg/mL] | log10CFU/ml (Staphylococcus aureus [4]) | log10CFU/ml (Staphylococcus aureus [5]) | MBC (Staphylococcus aureus [6]) [µg/mL] | MIC (Staphylococcus aureus [6]) [µg/mL] | log10CFU/ml (Staphylococcus aureus [7]) | log10CFU/ml (Staphylococcus aureus [8]) | log10CFU/ml (Staphylococcus aureus [9]) | log10CFU/ml (Staphylococcus aureus [10]) | Ratio (Staphylococcus aureus [11]) | MBC50 (Staphylococcus aureus [12]) [µg/mL] | MBC90 (Staphylococcus aureus [12]) [µg/mL] | MBC (Staphylococcus aureus [12]) [µg/mL] | MIC50 (Staphylococcus aureus [12]) [µg/mL] | MIC90 (Staphylococcus aureus [12]) [µg/mL] | log10CFU/ml (Staphylococcus aureus [13]) | further results
CN[C@H](CC(C)C)C(=O)N[C@H]1C(=O)N[C@@H](CC(N)=O)C(=O)N[C@H]2C(=O)N[C@H]3C(=O)N[C@H](C(=O)N[C@H](C(=O)NCCCO/N=C(\C(=O)N[C@@H]4C(=O)N5C(C(=O)[O-])=C(C[n+]6ccccc6)CS[C@H]45)c4nc(N)sc4Cl)c4cc(O)cc(O)c4-c4cc3ccc4O)[C@H](O)c3ccc(c(Cl)c3)Oc3cc2cc(c3O[C@@H]2O[C@H](CO)[C@@H](O)[C@H](O)[C@H]2O[C@H]2C[C@](C)(N)[C@H](O)[C@H](C)O2)Oc2ccc(cc2Cl)[C@H]1O | 0.06 (≈ 0.0303 µM) | 0.06 (≈ 0.0303 µM) | 4.06 | 0.125 | 0.125 | 4.76 | 4.65 | 0.5 | 0.25 | 4.03 | 4.12 | 4.92 | 3.61 | 2 | 0.06 (≈ 0.0303 µM) | 0.125 (≈ 0.063 µM) | 0.015 (≈ 0.00756 µM) | 0.06 (≈ 0.0303 µM) | 0.125 (≈ 0.063 µM) | 3.84 | log10CFU/ml (Staphylococcus aureus [14]): 4.11; MBC50 [15]: 0.06 µg/mL (≈ 0.0303 µM); MBC90 [15]: 0.125 µg/mL (≈ 0.063 µM); MBC [15]: 0.015 µg/mL (≈ 0.00756 µM); MIC50 [15]: 0.06 µg/mL (≈ 0.0303 µM); MIC90 [15]: 0.125 µg/mL (≈ 0.063 µM); MBC (Staphylococcus aureus [16]): 0.5 µg/mL (≈ 0.252 µM); MIC (Staphylococcus aureus [16]): 0.25 µg/mL (≈ 0.126 µM); Ratio [17]: 2; MBC (Staphylococcus aureus [18]): 0.125 µg/mL (≈ 0.063 µM); MIC (Staphylococcus aureus [18]): 0.03 µg/mL (≈ 0.0151 µM); log10CFU/ml (Staphylococcus aureus [19]): 4.09; log10CFU/ml (Staphylococcus aureus [20]): 4.48; Ratio (Staphylococcus aureus [21]): 4; log10CFU/ml (Staphylococcus aureus [22]): 4.94; MBC (Staphylococcus aureus [23]): 8 µg/mL; MIC (Staphylococcus aureus [23]): 2 µg/mL; MBC (Staphylococcus aureus [24]): 0.03 µg/mL; MIC50 (Staphylococcus aureus [24]): 0.25 µg/mL; MIC90 (Staphylococcus aureus [24]): 0.5 µg/mL
CCCCCCCCCC(=O)N[C@@H](Cc1c[nH]c2ccccc12)C(=O)N[C@H](CC(N)=O)C(=O)N[C@@H](CC(=O)O)C(=O)N[C@@H]1C(=O)NCC(=O)N[C@@H](CCCN)C(=O)N[C@@H](CC(=O)O)C(=O)N[C@H](C)C(=O)N[C@@H](CC(=O)O)C(=O)NCC(=O)N[C@H](CO)C(=O)N[C@@H]([C@H](C)CC(=O)O)C(=O)N[C@@H](CC(=O)c2ccccc2N)C(=O)O[C@@H]1C | 1 (≈ 0.617 µM) | 1 (≈ 0.617 µM) | 4.69 | 0.5 | 0.25 | 5.03 | 5.11 | 0.25 | 0.25 | 5.11 | 2.53 | 5.04 | 4.78 | 2 | 1 (≈ 0.617 µM) | 2 (≈ 1.23 µM) | 0.25 (≈ 0.154 µM) | 1 (≈ 0.617 µM) | 1 (≈ 0.617 µM) | 3.61 | log10CFU/ml (Staphylococcus aureus [14]): 4.6; MBC50 [15]: 1 µg/mL (≈ 0.617 µM); MBC90 [15]: 2 µg/mL (≈ 1.23 µM); MBC [15]: 0.25 µg/mL (≈ 0.154 µM); MIC50 [15]: 1 µg/mL (≈ 0.617 µM); MIC90 [15]: 1 µg/mL (≈ 0.617 µM); MBC (Staphylococcus aureus [16]): 0.25 µg/mL (≈ 0.154 µM); MIC (Staphylococcus aureus [16]): 0.25 µg/mL (≈ 0.154 µM); Ratio [17]: 2; MBC (Staphylococcus aureus [18]): 0.25 µg/mL (≈ 0.154 µM); MIC (Staphylococcus aureus [18]): 0.25 µg/mL (≈ 0.154 µM); log10CFU/ml (Staphylococcus aureus [19]): 5.01; log10CFU/ml (Staphylococcus aureus [20]): 3.86; Ratio (Staphylococcus aureus [21]): 2; log10CFU/ml (Staphylococcus aureus [22]): 4.68; MBC (Staphylococcus aureus [23]): 1 µg/mL; MIC (Staphylococcus aureus [23]): 0.5 µg/mL; MBC (Staphylococcus aureus [24]): 1 µg/mL; MIC50 (Staphylococcus aureus [24]): 1 µg/mL; MIC90 (Staphylococcus aureus [24]): 4 µg/mL
